Measured values taken from ChEMBL document CHEMBL3132830, “Discovery of a Potent Anti-tumor Agent through Regioselective Mono-N-acylation of 7H-Pyrrolo[3,2-f]quinazoline-1,3-diamine” (Medchemcomm, 2013).
Active and inactive are the calls of the source. No cut-off for these calls is given here.

Key:
[1] = system: MDA-MB-468; test: Growth inhibition of human MDA-MB-468 cells after 72 hrs by MTT assay; format: functional; conditions: MDA-MB-468, 72 h
Summary of the method: (§1)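 MTT assay in triple-negative breast cancer cells; 72 h continuous compound exposure; top concentration tested 100 μM. GI50 is the concentration giving 50% growth inhibition over 72 h. Values are mean ± SD of at least two independent experiments, each run in duplicate.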

[2] = system: MDA-MB-231; test: Growth inhibition of human MDA-MB-231 cells after 72 hrs by MTT assay; format: functional; conditions: MDA-MB-231, 72 h; summary of the method: as §1
[3] = system: HMEC; test: Toxicity against HMEC at 0.1 uM after 72hrs by MTT assay; format: cell-based; conditions: human
Summary of the method: (§2)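 Normal human mammary epithelial cells (HMEC) exposed to compound continuously for 72 h; toxicity read at concentrations from 0.1 μM up to 10 μM.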

[4] = system: HMEC; test: Toxicity against HMEC at 10 uM after 24 hrs by MTT assay; format: cell-based; conditions: human
Summary of the method: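 HMEC given a 24 h drug treatment; toxicity assessed at concentrations up to 10 μM.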

[5] = biological target: T1, Dihydrofolate reductase (Homo sapiens) (UniProt P00374); test: Inhibition of human DHFR up to 10 uM
T1 sequence (whole entry): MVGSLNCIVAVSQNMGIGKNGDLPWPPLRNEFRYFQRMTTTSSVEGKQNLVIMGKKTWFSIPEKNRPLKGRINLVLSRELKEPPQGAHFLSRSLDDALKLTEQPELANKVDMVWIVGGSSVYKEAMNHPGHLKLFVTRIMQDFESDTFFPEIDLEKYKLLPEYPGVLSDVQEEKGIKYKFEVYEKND

[6] = system: HMEC; test: Toxicity against HMEC up to 5 uM after 72 hrs by MTT assay; format: cell-based; conditions: human; summary of the method: as §2
[7] = system: HEK-293T; test: Inhibition of CREB binding protein (unknown origin) expressed in HEK293T cells assessed as reduction in CREB-mediated gene transcription up to 10 uM by CREB reporter gene assay; format: cell-based; conditions: Homo sapiens
Summary of the method: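 CREB-mediated gene transcription measured with a CREB reporter assay in HEK 293T cells; compound tested at concentrations up to 10 μM.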

[8] = system: HMEC; test: Toxicity against HMEC at 10 uM after 72 hrs by MTT assay; format: cell-based; conditions: human; summary of the method: as §2

Structure (SMILES)	GI50 [1] [µM]	GI50 [2] [µM]	other results
CCCC(=O)Nc1nc(N)c2c(ccc3[nH]ccc32)n1	27.4	25.5	
CC(C)C(=O)Nc1nc(N)c2c(ccc3[nH]ccc32)n1	29.8	39.7	
CC(C)C(=O)Nc1nc(N)nc2ccc3[nH]ccc3c12	> 100	> 100	
CCC(=O)Nc1nc(N)nc2ccc3[nH]ccc3c12	20.3	18.7	
CC(=O)Nc1nc(N)c2c(ccc3[nH]ccc32)n1	53.5	27.2	
COc1cccc2c1C(=O)c1c(O)c3c(c(O)c1C2=O)C[C@@](O)(C(=O)CO)C[C@@H]3O[C@H]1C[C@H](N)[C@H](O)[C@H](C)O1 [DOXORUBICIN]	0.085	0.15	Activity [3]: Toxic
Nc1nc(N)c2c(ccc3[nH]ccc32)n1	3.34	4.13	
CCCC(=O)Nc1nc(N)nc2ccc3[nH]ccc3c12	26.3	26.9	
Nc1nc(NC(=O)c2ccc3ccccc3c2)c2c(ccc3[nH]ccc32)n1	8.91	8.46	
CCC(=O)Nc1nc(N)c2c(ccc3[nH]ccc32)n1	24.4	21.4	
CC(C)(C)[Si](C)(C)OCCCCC(=O)Nc1nc(N)c2c(ccc3[nH]ccc32)n1	2.24	2.43	
CC(=O)Nc1nc(NC(C)=O)c2c(ccc3[nH]ccc32)n1	> 100	> 100	
Nc1nc(NC(=O)c2ccc3ccccc3c2)nc2ccc3[nH]ccc3c12	0.44	1.6	Activity [4]: Non-toxic; inhibition [5]: inactive; Activity [6]: Non-toxic; inhibition [7]: inactive; Activity [8]: Toxic
CC(C)(C)[Si](C)(C)OCCCCC(=O)Nc1nc(N)nc2ccc3[nH]ccc3c12	11.1	15.6	
CC(=O)Nc1nc(N)nc2ccc3[nH]ccc3c12	56.5	32.6	
